Measured values from ChEMBL document CHEMBL1152308, “Cytotoxic phenanthrenequinones and 9,10-dihydrophenanthrenes from Calanthe arisanensis” (J Nat Prod, 2009).
Converted amounts (≈) assume the structure as drawn.

How the values were obtained:
Type in all cases: functional, cell-based
KB = assay: Cytotoxicity against human KB cells after 3 days by sulforhodamine B assay; settings: 72 h
Procedure, shortened: (§1)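 Freshly trypsinized cells seeded at 5000 per well; compounds added from DMSO-diluted stock. Cells grown in RPMI-1640 with 25 mM HEPES, 0.25% sodium bicarbonate, 10% FBS and 100 μg/mL kanamycin. After three days, attached cells fixed with cold 10% TCA and stained with 0.4% SRB. Bound dye solubilized and absorbance read at 562 nm. EC50 (50% growth reduction) averaged from at least three independent determinations.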

DU-145 = assay: Cytotoxicity against human DU145 cells after 3 days by sulforhodamine B assay; settings: DU-145, 72 h; procedure, shortened: as §1
A549 = assay: Cytotoxicity against human A549 cells after 3 days by sulforhodamine B assay; settings: A549, 72 h; procedure, shortened: as §1
MCF7 = assay: Cytotoxicity against human MCF7 cells after 3 days by sulforhodamine B assay; settings: MCF7, 72 h; procedure, shortened: as §1
PC-3 = assay: Cytotoxicity against human PC3 cells after 3 days by sulforhodamine B assay; settings: PC-3, 72 h; procedure, shortened: as §1
[1] = Cytotoxicity against human KBVIN cells after 3 days by sulforhodamine B assay; settings: 72 h; procedure, shortened: as §1
HCT-8 = assay: Cytotoxicity against human HCT8 cells after 3 days by sulforhodamine B assay; settings: HCT-8, 72 h; procedure, shortened: as §1

Structure (SMILES)	EC50 (KB) [mg/L]	EC50 (DU-145) [mg/L]	EC50 (A549)	EC50 (MCF7)	EC50 (PC-3) [mg/L]	EC50 [1] [mg/L]	EC50 (HCT-8)
COc1cc(O)cc2c1-c1ccc(O)cc1CC2	3.4 (≈ 14 µM)	4.79 (≈ 19.8 µM)	5.05 mg/L	1.8 mg/L	2.82 (≈ 11.6 µM)	7.92 (≈ 32.7 µM)	3.84 mg/L
COc1cc2c(cc1O)CCc1cc(O)cc(OC)c1-2	3.9 (≈ 14.3 µM)	5.38 (≈ 19.8 µM)	4.24 mg/L	2.59 mg/L	2.67 (≈ 9.81 µM)	5.84 (≈ 21.4 µM)	4.55 mg/L
COc1cc(O)c(-c2c(O)cc(OC)c3c2CCc2cc(O)ccc2-3)c2c1-c1ccc(O)cc1CC2	4.4 (≈ 9.12 µM)	4.11 (≈ 8.52 µM)	4.61 mg/L	3.5 mg/L	5.37 (≈ 11.1 µM)	3.96 (≈ 8.21 µM)	4.6 mg/L
COC1=CC(=O)c2ccc3ccccc3c2C1=O [ANNOQUINONE A]	0.16 (≈ 0.672 µM)	–	–	–	–	–	–
COc1cc2ccc3cccc(O)c3c2c(OC)c1O [BULBOPHYLLANTHRIN]	5.63 (≈ 20.8 µM)	8.29 (≈ 30.7 µM)	5.06 mg/L	3.26 mg/L	3.38 (≈ 12.5 µM)	6.99 (≈ 25.9 µM)	5.26 mg/L
COc1cc2c(c(OC)c1O)-c1c(O)ccc(O)c1CC2 [CALANHYDROQUINONE A]	3.47 (≈ 12 µM)	5.84 (≈ 20.3 µM)	3.58 mg/L	2.31 mg/L	2.52 (≈ 8.74 µM)	5.37 (≈ 18.6 µM)	4.57 mg/L
COc1c(O)cc2c(c1OC)-c1c(O)ccc(O)c1CC2 [CALANHYDROQUINONE B]	3.75 (≈ 13 µM)	5.46 (≈ 18.9 µM)	4.07 mg/L	3.28 mg/L	2.62 (≈ 9.09 µM)	5.24 (≈ 18.2 µM)	5.16 mg/L
COc1cc2c(c(OC)c1OC)-c1c(O)ccc(O)c1CC2 [CALANHYDROQUINONE C]	2.86 (≈ 9.46 µM)	3.78 (≈ 12.5 µM)	2.36 mg/L	1.7 mg/L	0.85 (≈ 2.81 µM)	4.73 (≈ 15.6 µM)	3.96 mg/L
COc1cc(O)c2c(c1)CCc1ccc(O)c(OC)c1-2 [CALANPHENANTHRENE A]	11.8 (≈ 43.3 µM)	13.2 (≈ 48.5 µM)	7.71 mg/L	6.52 mg/L	7.06 (≈ 25.9 µM)	5.48 (≈ 20.1 µM)	6.73 mg/L
COC1=CC(=O)c2ccc3cc(OC)c(OC)c(O)c3c2C1=O [CALANQUINONE A]	0.32 (≈ 1.02 µM)	0.34 (≈ 1.08 µM)	0.19 mg/L	< 0.02 mg/L	0.16 (≈ 0.509 µM)	0.45 (≈ 1.43 µM)	0.2 mg/L
COC1=CC(=O)c2ccc3cc(OC)c(O)c(OC)c3c2C1=O [CALANQUINONE B]	6.46 (≈ 20.6 µM)	6.45 (≈ 20.5 µM)	4.54 mg/L	1.81 mg/L	1.55 (≈ 4.93 µM)	13.3 (≈ 42.3 µM)	4.56 mg/L
COc1cc2c(c(OC)c1O)C1=C(CC2)C(=O)C=CC1=O [CALANQUINONE C]	2.97 (≈ 10.4 µM)	4.34 (≈ 15.2 µM)	3.58 mg/L	2.12 mg/L	2.07 (≈ 7.23 µM)	4.68 (≈ 16.3 µM)	4.14 mg/L
COc1cc(O)c(-c2c(O)cc(OC)c3c2ccc2cc(O)ccc23)c2c1-c1ccc(O)cc1CC2 [CIRRHOPETALANTHRIN]	–	–	11.2 µM	12.5 µM	–	–	7.3 µM
CC(=O)O[C@H]1C(=O)[C@@]2(C)[C@H]([C@H](OC(=O)c3ccccc3)[C@]3(O)C[C@H](OC(=O)[C@H](O)[C@@H](NC(=O)c4ccccc4)c4ccccc4)C(C)=C1C3(C)C)[C@]1(OC(C)=O)CO[C@@H]1C[C@@H]2O [PACLITAXEL]	< 0.005	< 0.005	< 0.005 mg/L	0.0072 mg/L	0.0097 (≈ 0.0114 µM)	2.16 (≈ 2.53 µM)	0.21 mg/L
COC1=CC(=O)c2ccc3cc(OC)c(OC)cc3c2C1=O [SPHENONE A]	2.7 (≈ 9.05 µM)	–	–	–	–	–	–
